Bioassay records from PubChem.
Most compounds without a hit are left out; they make up all but 3.2% or so of the library.
Apaf-1 inh: blocks human Apaf-1 apoptosome activity; inhibition, % at 20 µM; 0.71% of 330,000 active; reconstituted apoptosome caspase-3 activity, DEVD-Rh110 fluorescence; active = inhibition of at least 40% at 20 µM
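detection = Rh110 fluorescence intensity | test system = biochemical Apaf-1 apoptosome reconstitution | also added = cytochrome c and DEVD-Rh110 substrate | schedule = 30 min plus 50 min, RT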
MEKK2wt PB1 HTS: raises or lowers MEK5 binding to wildtype human MEKK2 PB1 domain; bead flow cytometry, Alexa488-MEK5 binding to MEKK2 WT; actives lie on both sides; binding response (% of control), % at 10 µM; 1.1% of 290,000 active; in the data active = binding response below about 67% or above about 130%
MEKK3 PB1 HTS: MEKK3-MEK5 PB1 interaction, increase or decrease; Q99759; bead-based flow cytometry, Alexa488-MEK5 binding to MEKK3; actives lie on both sides; 0 = blocked by unlabeled MEK5, 100 = vehicle; binding response (% of control), % at 10 µM; 1.4% of 290,000 active;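 active = binding response more than 3 SD above or below the average of its plate-row segment, actives on both sides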;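 also: Alexa488 bead fluorescence after subtracting the streptavidin-only scavenger bead signal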
MEKK2mut PB1 HTS: signal of MEK5 binding to mutant human MEKK2 PB1 domain | 0.35% of 290,000 active | percent response, % at 10 µM | bead flow cytometry, Alexa488-MEK5 binding to MEKK2 mutant | AID 1530; in the data active = percent response above about 24%, passing the limit was not always enough
DSG3 Ab inh: blocks pemphigus antibody binding to human desmoglein-3; P32926; DSG3-coupled beads, scFv-anti-DSG3-GFP binding, flow cytometry; hits give low values; binding (percent of control), % at 10 µM; 0.48% of 310,000 active;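 active = binding more than 3 SD below its plate's average and above zero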;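 also: hits lower antibody fragment binding to DSG3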
Target sequence (P32926 whole entry, looked up, the tested form may be a part): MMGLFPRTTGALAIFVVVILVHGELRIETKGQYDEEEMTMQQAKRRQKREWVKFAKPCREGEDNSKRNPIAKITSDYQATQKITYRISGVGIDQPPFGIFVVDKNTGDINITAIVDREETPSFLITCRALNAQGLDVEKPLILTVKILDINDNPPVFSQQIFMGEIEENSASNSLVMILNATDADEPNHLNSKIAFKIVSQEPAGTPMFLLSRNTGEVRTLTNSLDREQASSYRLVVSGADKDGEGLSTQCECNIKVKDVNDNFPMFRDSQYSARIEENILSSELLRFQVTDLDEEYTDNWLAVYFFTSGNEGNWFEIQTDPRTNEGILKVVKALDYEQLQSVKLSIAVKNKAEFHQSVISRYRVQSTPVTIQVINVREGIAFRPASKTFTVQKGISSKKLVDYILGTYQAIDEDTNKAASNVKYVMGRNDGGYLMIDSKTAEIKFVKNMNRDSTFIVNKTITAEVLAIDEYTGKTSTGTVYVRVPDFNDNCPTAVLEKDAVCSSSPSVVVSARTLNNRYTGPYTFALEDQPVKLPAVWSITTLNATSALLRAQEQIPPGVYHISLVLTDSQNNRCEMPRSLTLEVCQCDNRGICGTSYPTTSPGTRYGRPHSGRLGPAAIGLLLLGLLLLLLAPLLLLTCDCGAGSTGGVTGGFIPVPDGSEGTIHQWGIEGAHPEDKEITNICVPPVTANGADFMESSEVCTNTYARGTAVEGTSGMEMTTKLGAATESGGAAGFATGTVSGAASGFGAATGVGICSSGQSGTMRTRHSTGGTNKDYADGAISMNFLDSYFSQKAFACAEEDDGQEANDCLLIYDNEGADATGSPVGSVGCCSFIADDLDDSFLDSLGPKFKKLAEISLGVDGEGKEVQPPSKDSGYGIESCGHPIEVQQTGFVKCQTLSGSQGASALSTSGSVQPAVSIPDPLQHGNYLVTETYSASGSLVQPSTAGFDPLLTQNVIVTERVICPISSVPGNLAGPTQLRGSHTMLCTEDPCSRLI
UBC13 polyUb: human UBC13 polyubiquitination inhibition | inhibition, % at 20 µM | UBC13 polyubiquitin chain formation, TR-FRET | 0.47% of 330,000 active; in the data active = inhibition above about 45%, passing the limit was not always enough
Hits are given with their value; ! = not confirmed by another sample; [ ] = dose if it differs, or a comment.

How did CCC(=O)NS(=O)(=O)c1ccc(-c2c(-c3ccccc3)noc2C)cc1 do in these assays?
MEKK2wt PB1 HTS: inactive; MEKK3 PB1 HTS: inactive; MEKK2mut PB1 HTS: inactive

How did O=C(NCc1ccccc1)C1(CC2CC(c3ccccc3)=NO2)CCNCC1 (stereo not drawn) do in these assays?
Apaf-1 inh: 47; DSG3 Ab inh: inactive; UBC13 polyUb: inactive

Results for COc1cc2c(cc1NC(=S)NC(=O)/C=C/c1ccc(OC)c(OC)c1)oc1ccccc12 ?
MEKK2wt PB1 HTS: inactive; MEKK3 PB1 HTS: inactive; MEKK2mut PB1 HTS: inactive; DSG3 Ab inh: 68

Results for CC1(C)Cc2c(sc3ncnc(NNC(=S)NCc4ccccc4)c23)CO1 ?
Apaf-1 inh: inactive; MEKK2wt PB1 HTS: inactive; MEKK3 PB1 HTS: 132; MEKK2mut PB1 HTS: inactive; DSG3 Ab inh: inactive; UBC13 polyUb: inactive

How did CCCN1CCc2c(sc(NC(=O)c3ccc(S(=O)(=O)N4CCN(C(=O)OCC)CC4)cc3)c2C(N)=O)C1 do in these assays?
Apaf-1 inh: inactive; MEKK2wt PB1 HTS: 4.0; MEKK3 PB1 HTS: inactive; MEKK2mut PB1 HTS: inactive; DSG3 Ab inh: inactive; UBC13 polyUb: inactive

How did O=C(COC(=O)C1CC1)NCCc1ccc(Cl)cc1 do in these assays?
Apaf-1 inh: inactive; DSG3 Ab inh: inactive; UBC13 polyUb: inactive

Results for O=c1[nH][nH]c2c(N=Cc3ccccc3O)ccc(F)c12 ?
MEKK2wt PB1 HTS: 58[inhibitor]; MEKK3 PB1 HTS: 57[inhibitor]; MEKK2mut PB1 HTS: inactive; DSG3 Ab inh: inactive

What do the screens show for `COc1cccc(/C=C2/Sc3ccc(C(=O)NCCCN4CCCC4)cc3NC2=O)c1`?
Apaf-1 inh: inactive; MEKK2wt PB1 HTS: 167; MEKK3 PB1 HTS: inactive; MEKK2mut PB1 HTS: inactive; DSG3 Ab inh: inactive; UBC13 polyUb: inactive

How did CCCNC(=O)c1ccc2c(=O)c(O)c(-c3ccc(C)cc3)[nH]c2c1 do in these assays?
Apaf-1 inh: inactive; MEKK2wt PB1 HTS: inactive; MEKK3 PB1 HTS: inactive; MEKK2mut PB1 HTS: inactive; DSG3 Ab inh: inactive; UBC13 polyUb: inactive

What do the screens show for `CCOC(=O)N/N=C/c1cn(CCCOc2ccc(C)cc2)c2ccccc12`?
Apaf-1 inh: inactive; MEKK2wt PB1 HTS: inactive; MEKK3 PB1 HTS: inactive; MEKK2mut PB1 HTS: inactive; DSG3 Ab inh: -31.3; UBC13 polyUb: inactive

How did O=C1C=C(Nc2ccc(F)cc2)c2ccccc2C1=O do in these assays?
Apaf-1 inh: 87; DSG3 Ab inh: inactive; UBC13 polyUb: inactive

What do the screens show for `O=C(CC1C(=O)NCCN1CCCc1ccccc1)NCCc1ccccc1F` (stereo not drawn)?
Apaf-1 inh: inactive; MEKK2wt PB1 HTS: 134.0; MEKK3 PB1 HTS: inactive; MEKK2mut PB1 HTS: 28.0; DSG3 Ab inh: inactive; UBC13 polyUb: inactive

Results for N#CC1=C(SCc2ccccc2)NC(=O)CC1c1cccc(O)c1 (stereo not drawn) ?
Apaf-1 inh: inactive; MEKK2wt PB1 HTS: inactive; MEKK3 PB1 HTS: inactive; MEKK2mut PB1 HTS: inactive; DSG3 Ab inh: 83; UBC13 polyUb: inactive

What do the screens show for `CC(C)=C1SC(N2CCN(c3cccc(C(F)(F)F)c3)CC2)=NC1=O`?
Apaf-1 inh: inactive; MEKK2wt PB1 HTS: inactive; MEKK3 PB1 HTS: inactive; MEKK2mut PB1 HTS: inactive; DSG3 Ab inh: 41.7; UBC13 polyUb: inactive

How did O=C(CCCCCCC(=O)c1ccccc1)c1ccccc1 do in these assays?
Apaf-1 inh: inactive; MEKK2wt PB1 HTS: inactive; MEKK3 PB1 HTS: inactive; MEKK2mut PB1 HTS: inactive; DSG3 Ab inh: 62.5; UBC13 polyUb: inactive

How did O=S(=O)(c1cccs1)N1CCN(c2ccccn2)CC1 do in these assays?
Apaf-1 inh: inactive; MEKK2wt PB1 HTS: inactive; MEKK3 PB1 HTS: inactive; MEKK2mut PB1 HTS: inactive; DSG3 Ab inh: 79.5; UBC13 polyUb: inactive

Results for C[C@H](CO)N1C[C@H](C)[C@@H](CN(C)Cc2ccncc2)Oc2ccc(NC(=O)CCCCCC(=O)Nc3ccccc3N)cc2C1=O ?
Apaf-1 inh: inactive; UBC13 polyUb: inactive

Results for CCOC(=O)C(C)Sc1nc(=O)n2ccccc2n1 (stereo not drawn) ?
Apaf-1 inh: inactive; MEKK2wt PB1 HTS: inactive; MEKK3 PB1 HTS: inactive; MEKK2mut PB1 HTS: inactive; DSG3 Ab inh: inactive; UBC13 polyUb: inactive

How did CCOc1ccccc1NC(=O)CSc1nnc2ccc(-c3cccnc3)nn12 do in these assays?
Apaf-1 inh: inactive; MEKK2wt PB1 HTS: inactive; MEKK3 PB1 HTS: inactive; MEKK2mut PB1 HTS: inactive; DSG3 Ab inh: inactive; UBC13 polyUb: inactive

What do the screens show for `Cc1ccc(C(=O)OCC(=O)NCc2ccc3c(c2)OCO3)o1`?
Apaf-1 inh: inactive; DSG3 Ab inh: inactive; UBC13 polyUb: inactive

How did O=C(COC(=O)CCc1nc2ccccc2c(=O)[nH]1)Nc1ccccc1 do in these assays?
Apaf-1 inh: inactive; DSG3 Ab inh: inactive; UBC13 polyUb: inactive

Results for Cc1onc(-c2ccccc2)c1-c1ccc(S(N)(=O)=O)cc1 ?
Apaf-1 inh: inactive; MEKK2wt PB1 HTS: 53.0!; MEKK3 PB1 HTS: inactive; MEKK2mut PB1 HTS: inactive; DSG3 Ab inh: inactive; UBC13 polyUb: inactive

How did C#CCOCCOCCOCCNc1nc(N2CCN(C(=O)CCCCCCCCCCNC(=O)[C@H](CCC(=O)O)n3cc(CCCCCN)nn3)CC2)nc(N2CCN(C(=O)CCCCCCCCCCNC(=O)[C@@H]([C@H](C)O)n3cc(C)nn3)CC2)n1 do in these assays?
Apaf-1 inh: 50.9; DSG3 Ab inh: inactive; UBC13 polyUb: inactive

Results for COc1ccc2nc(C)cc(NCc3cccc(C(F)(F)F)c3)c2c1 ?
Apaf-1 inh: inactive; MEKK2wt PB1 HTS: 154; MEKK3 PB1 HTS: inactive; MEKK2mut PB1 HTS: inactive; DSG3 Ab inh: inactive; UBC13 polyUb: inactive

Results for COc1ccc(NC(=O)CN(C)CC(=O)Nc2ccc(N3CCOCC3)cc2)c([N+](=O)[O-])c1 ?
Apaf-1 inh: inactive; MEKK2wt PB1 HTS: inactive; MEKK3 PB1 HTS: inactive; MEKK2mut PB1 HTS: inactive; DSG3 Ab inh: 67.1; UBC13 polyUb: inactive

Results for O=C(Nc1nnc(C2=COCCO2)o1)c1ccc(Cl)cc1 ?
Apaf-1 inh: inactive; MEKK2wt PB1 HTS: inactive; MEKK3 PB1 HTS: inactive; MEKK2mut PB1 HTS: inactive; DSG3 Ab inh: inactive; UBC13 polyUb: inactive

What do the screens show for `COc1cc(O)c(C(CCN2CCCC(C)C2)c2cc(OC)c(OC)c(OC)c2)c(OC)c1` (stereo not drawn)?
Apaf-1 inh: inactive; MEKK2wt PB1 HTS: inactive; MEKK3 PB1 HTS: inactive; MEKK2mut PB1 HTS: inactive; DSG3 Ab inh: inactive; UBC13 polyUb: inactive

How did COc1ccc(C)cc1NC(=O)CSc1ccc(-c2ccco2)nn1 do in these assays?
Apaf-1 inh: inactive; MEKK2wt PB1 HTS: inactive; MEKK3 PB1 HTS: inactive; MEKK2mut PB1 HTS: inactive; UBC13 polyUb: inactive

Results for O=C1c2ccccc2C(=O)N1CCc1csc(NNc2nc(CCN3C(=O)c4ccccc4C3=O)cs2)n1 ?
Apaf-1 inh: inactive; MEKK2wt PB1 HTS: inactive; MEKK3 PB1 HTS: inactive; MEKK2mut PB1 HTS: inactive; DSG3 Ab inh: 75.7; UBC13 polyUb: inactive

How did C=CCn1c(SCC(=O)N2CCN(c3ccccc3)CC2)nc2c([nH]c3ccccc32)c1=O do in these assays?
Apaf-1 inh: inactive; MEKK2wt PB1 HTS: inactive; MEKK3 PB1 HTS: inactive; MEKK2mut PB1 HTS: inactive; DSG3 Ab inh: 91; UBC13 polyUb: inactive
